Read-outs that look alike come from different tables or passages of the source.
Assays:
rats = assay: Acute in vivo toxicity in rats; details: oral 10 mg/kg
Procedure, shortened: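 Male Sprague-Dawley rats (250–300 g), n = 4, dosed once by oral gavage at 10 mg/kg in 5% DMSO / 40% PEG 400 / 55% saline. Dosing was part of a pharmacokinetic study, with tail-vein blood drawn at 1, 3, 6 and 24 h. Time to death after oral dosing was recorded in hours.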

[1] = Oral pharmacokinetic study in Sprague-Dawley rats; type: in vivo, rat; details: single oral dose 10 mg/kg
Procedure, shortened: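 Male Sprague-Dawley rats (250–300 g, n = 4) received a single 10 mg/kg oral gavage in 5% DMSO/40% PEG 400/55% saline. Tail-vein blood was taken into EDTA at 1, 3, 6 and 24 h, and plasma was stored at −80 °C. Plasma was extracted with chloroform/methanol (2:1) using a 13C2,15N-tamoxifen internal standard. Quantitation was by UPLC–triple-quadrupole MS/MS with a water/acetonitrile 0.05% formic acid gradient.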

[2] = Metabolic profiling by liver microsome incubation; type: in vitro ADME, human; details: 37 °C, 60 min, NADPH; mono-hydroxylation products by HRMS
Procedure, shortened: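 Pooled human liver microsomes in potassium phosphate buffer (pH 7.4) with NADPH solutions A and B were preincubated for 5 min at 37 °C. Test compound was added from a 10 mM stock and incubated for 60 min at 37 °C. Methanol stopped the reaction, and samples were centrifuged at 10,000 × g for 4 min at 4 °C. Supernatant was analysed by UHPLC with high-resolution mass spectrometry.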

PC-3 cells [3] = assay: Cell cycle analysis by flow cytometry with propidium iodide staining; type: cell-based, human; details: for Cell cycle phase of arrest: PC-3, 28 at 5 μM, 46 at 4 μM
Procedure, shortened: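 PC-3 cells were seeded at 200,000/well and allowed to attach for 3 h. They were treated with test compound at 4 or 5 μM, or DMSO vehicle, at 37 °C and harvested at 16 or 24 h, including floating cells. Cells were fixed in cold 80% ethanol for 30 min at 4 °C and RNase-treated for 30 min at 37 °C. Staining used propidium iodide (50 μg/mL stock) for 30 min, and DNA content was read by flow cytometry within 0.5–1 h.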

[4] = test system: three human prostate cancer cell lines; assay: Anti-proliferative potency across three prostate cancer cell lines; type: cell-based; details: read-out: IC50 range in three prostate cancer cell lines
Procedure, shortened: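 Human prostate cancer cells were grown at 37 °C in 5% CO2: PC-3 and LNCaP in RPMI-1640, DU-145 in EMEM, each with 10% FBS and 1% penicillin/streptomycin. Cells were seeded at 3,200/well and exposed to test compound for 3 days, with DMSO as vehicle control. WST-1 reagent was added for 3 h at 37 °C and absorbance read at 430 nm. IC50 came from linear inhibition over ≥5 doses, averaged over triplicates.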

DU145 cells = assay: WST-1 cell proliferation assay, DU145; type: cell-based; details: Homo sapiens, DU-145, 72 h, read-out: IC50 DU145
Procedure, shortened: (§1)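 PC-3 and LNCaP cells grown in RPMI-1640, DU145 in EMEM, each with 10% FBS and 1% penicillin/streptomycin at 37 °C, 5% CO2. Cells seeded at 3,200/well, then exposed 3 days to at least five doses of test compound, with DMSO as vehicle control. WST-1 reagent added for 3 h at 37 °C, absorbance read at 430 nm. IC50 taken from linear inhibition plot; mean ± SD of triplicates.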

LNCaP cells = assay: WST-1 cell proliferation assay, LNCaP; type: cell-based; details: Homo sapiens, 72 h, read-out: IC50 LNCaP
Procedure, shortened: as §1

PC-3 cells [5] = assay: WST-1 cell proliferation assay, PC-3; type: cell-based; details: Homo sapiens, PC-3, 72 h, read-out: IC50 PC-3
Procedure, shortened: as §1

[6] = mice, single oral dose 1 mg/kg; cited from earlier work
PC-3 cells [7] = details: cited from earlier work

In the case of `CCC(C)n1ccnc1/C=C/C(=O)/C=C/c1sc(C)nc1C(F)(F)F` (stereo not drawn) [Compd 28, (1E,4E)-1-(1-(sec-Butyl)-1H-imidazol-2-yl)-5-(2-methyl-4-(trifluoromethyl)thiazol-5-yl)penta-1,4-dien-3-one], the “Acute in vivo toxicity (tolerability)” value (rats) is reported as “without observed toxicity”, the “Peak plasma concentration in molar units” value [1] is reported as 5.27 µM and the “Major metabolic products detected after microsomal incubation” value [2] is reported as “three major metabolic products”. For the same compound, the “Lower cell population at G2 phase vs control, 16 h” value (PC-3 cells [3]; 5 μM, 16 h) was 10%, the “Higher cell population at G0/G1 phase vs control, 24 h” value (PC-3 cells [3]; 5 μM, 24 h) was 4% and the “Lower cell population at G2 phase vs control, 24 h” value (PC-3 cells [3]; 5 μM, 24 h) was 3%. For the same compound, the “Cell cycle phase of arrest” value (PC-3 cells [3]) was “cell cycle arrest at the G0/G1 phase”.

In the case of `CCCn1ccnc1/C=C/C(=O)/C=C/c1nc2ccccc2n1CCC` [Compd 46, (1E,4E)-1-(1-Propyl-1H-benzo[d]imidazole-2-yl)-5-(1-propyl-1H-imidazole-2-yl)penta-1,4-dien-3-one], the “Time to death after oral dosing” value (rats) is reported as “about 48 hours” and the “Cell cycle phase of arrest” value (PC-3 cells [3]) is reported as “cell cycle arrest at the G0/G1 phase”.

With `CCn1c(/C=C/C(=O)/C=C/c2sc(C)nc2C(F)(F)F)nc2ccccc21` [Compd 49, (1E,4E)-1-(1-Ethyl-1H-benzo[d]imidazol-2-yl)-5-(2-methyl-4-(trifluoromethyl)thiazol-5-yl)penta-1,4-dien-3-one] the “Acute in vivo toxicity (tolerability)” value (rats) was “without observed toxicity” and the “Major metabolic products detected after microsomal incubation” value [2] was “two major metabolic products”.

In the case of `CC(C)n1c(/C=C/C(=O)/C=C/c2ccccn2)nc2ccccc21` [Compd 58, (1E,4E)-1-(1-Isopropyl-1H-benzo[d]imidazol-2-yl)-5-(pyridin-2-yl)penta-1,4-dien-3-one], the “Time to death after oral dosing” value (rats) is reported as ~72 h and the IC50 [4] is reported as 0.03 to 0.12 µM.

`COc1cc(/C=C/C(=O)CC(=O)/C=C/c2ccc(O)c(OC)c2)ccc1O` [Curcumin] gave an IC50 (DU145 cells) of 26.2 ± 0.65 µM, an IC50 (LNCaP cells) of 13.6 ± 2.69 µM and an IC50 (PC-3 cells [5]) of 25.4 ± 2.15 µM. The “Area under curve (AUC)” value [6] was 2.85 ng·h/mL and the “Cell cycle phase of arrest” value (PC-3 cells [7]) was “G1/S phase”.

Source: article PMC5548007 (European journal of medicinal chemistry, 2017)
